Bioassay records deposited in PubChem BioAssay by several laboratories.
NadD inh: NadD (S. aureus) enzyme inhibition; purified NadD enzyme, colorimetric absorbance read-out; inhibition, % at 20 µM; 360,000 compounds, 0.78% hits; AID 602399; in the data active means inhibition above about 26%
rCAG binder: binds r(CAG) RNA repeats; r(CAG) RNA repeat, TO-PRO-1 dye displacement fluorescence; inhibition, % at 3 µM; 370,000 compounds, 1.3% hits;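 active means inhibition above the plate cutoff, the mean of all test compounds on that plate plus 3 SD, cut at about 35% in these data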;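 further: 0% = DMSO alone and 100% = 100 µM mitoxantrone as full dye displacement; higher means more dye released from RNA so lower well fluorescence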
ABHD5-PLIN5 inh: inhibitors of human ABHD5-perilipin-5 interaction | Q00G26+Q8WTS1 | Split G. princeps luciferase complementation, luminescence, 4 h | inhibition, % at 4 µM | 360,000 compounds, 0.78% hits | AID 602281;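 active means inhibition above the mean inhibition across every tested compound plus 3 SD, cut at about 22% in these data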;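 further: 0% = DMSO only wells and the 100% control is not disclosed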
Target sequence (Q00G26 whole entry, looked up): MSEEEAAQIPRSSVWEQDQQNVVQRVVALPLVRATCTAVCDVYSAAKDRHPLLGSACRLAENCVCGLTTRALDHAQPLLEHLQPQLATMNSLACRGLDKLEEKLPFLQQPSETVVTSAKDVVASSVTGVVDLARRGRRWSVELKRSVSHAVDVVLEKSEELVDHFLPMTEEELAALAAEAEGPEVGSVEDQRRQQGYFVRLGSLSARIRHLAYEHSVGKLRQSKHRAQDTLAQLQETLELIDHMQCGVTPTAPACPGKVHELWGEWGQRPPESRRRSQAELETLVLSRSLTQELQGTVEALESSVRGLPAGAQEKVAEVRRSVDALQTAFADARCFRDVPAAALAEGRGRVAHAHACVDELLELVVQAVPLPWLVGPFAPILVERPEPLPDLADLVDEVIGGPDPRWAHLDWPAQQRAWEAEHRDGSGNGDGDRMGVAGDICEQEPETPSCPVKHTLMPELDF
Target sequence (Q8WTS1 whole entry, looked up): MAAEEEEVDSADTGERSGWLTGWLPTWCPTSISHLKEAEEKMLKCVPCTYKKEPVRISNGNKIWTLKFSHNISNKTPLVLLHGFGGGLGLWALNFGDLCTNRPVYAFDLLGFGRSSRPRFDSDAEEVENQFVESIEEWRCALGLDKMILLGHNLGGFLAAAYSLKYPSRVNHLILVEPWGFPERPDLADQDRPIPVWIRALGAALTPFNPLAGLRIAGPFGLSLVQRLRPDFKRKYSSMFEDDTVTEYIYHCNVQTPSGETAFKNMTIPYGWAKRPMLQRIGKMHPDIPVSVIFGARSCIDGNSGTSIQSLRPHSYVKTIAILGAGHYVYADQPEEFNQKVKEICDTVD
HCV core dimer: HCV core protein dimerization inhibition | TR-FRET GST/Flag-core106 dimerization, 1536-well | 300,000 compounds, 0.33% hits | inhibition, % at 5 µM;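 active means inhibition above the mean of all tested compounds plus 3 SD, set per screening campaign, cut at about 45% in these data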
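Assay system – GST-tagged and Flag-tagged HCV core protein residues 1-106 · Quantity – core106 proteins, GST 13.5 nM and Flag 17 nM · Benchmarks – unlabelled core106 and no-GST-core106 wells · Read-out basis – percent inhibition of core106 dimerization signal · Detection – time-resolved FRET, ex 340 nm, em 617 and 671 nm · Schedule – 4 h at 22.5 °C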
rCAG bind conf: r(CAG) RNA repeat binding, confirmation; shares compounds with rCAG binder; TO-PRO-1 dye displacement fluorescence; inhibition, % at 3 µM; 4,300 compounds, 70% hits;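 active means inhibition above a per-plate cutoff, the mean inhibition of sample wells plus 3 SD, cut at about 35% in these data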;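 further: loss of TO-PRO-1 fluorescence as compound displaces dye from 1x1 AA loop RNA; 0% = DMSO only wells and 100% = 100 µM mitoxantrone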
DNA CAG counter: DNA CAG dye complex inhibition counter-screen. shares compounds with rCAG binder. d(CAG) DNA oligo TO-PRO-1 dye displacement, fluorescence. inhibition, % at 3 µM. 4,300 compounds, 94% hits. AID 652068;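 active means inhibition above its plate's cutoff, the mean test-well inhibition plus 3 SD, cut at about 4.8% in these data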;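 further: 0% = DNA dye mix with DMSO and 100% = 100 µM mitoxantrone; hits displace the dye from DNA and so lower well fluorescence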
dCAG dye DR: disrupts DNA CAG TO-PRO-1 complex in dose response. shares compounds with rCAG binder. DNA CAG/GTC duplex TO-PRO-1 dye displacement fluorescence. IC50, µM. 250 compounds, 20% hits; in the data active means IC50 below about 10 µM
* = called active by the depositor; i = inactive; . = no result shown. An excerpt weighted towards active compounds, which were near 2.6% of everything screened.

SMILES	NadD inh	rCAG binder	ABHD5-PLIN5 inh	HCV core dimer	rCAG bind conf	DNA CAG counter	others
C=CCN1c2ccc(Br)cc2C(=O)CS1(=O)=O	2	66*	-6	.	10	6.3*
COc1ccc(C(=O)O)cc1S(=O)(=O)Nc1cc(C(F)(F)F)ccc1N1CCCCC1	6	46*	-1	.	32	7.1*
N#Cc1c(NC(=O)c2cccc(S(=O)(=O)Nc3ccc(C(=O)O)cc3)c2)sc2c1CCCC2	7	61*	0	-2	46*	17*
CC(C)(C)C(=O)NC1CCCCN(Cc2cccc(Cl)c2)C1=O (configuration not stated)	.	0	.	.	.	.
O=[N+]([O-])c1ccc(NN=Cc2cccc3ccccc23)cc1	-3	6	-1	.	.	.
COc1cc(C(=O)Nc2scc(-c3ccc(C)cc3)c2C(=O)O)cc(OC)c1OC	5	50*	-1	6	76*	39*
Nc1[nH]c(C(=O)c2ccccc2)c(-c2ccccc2Br)c1C(=O)c1ccccc1	13	7	-7	.	.	.
COc1ccc2c(c1OC)C(=O)OC2Nc1nc(-c2ccc([N+](=O)[O-])cc2)cs1 (configuration not stated)	3	6	5	-3	.	.
CN(Cc1ccccc1)C(=O)OCc1cn(Cc2c(F)cccc2F)nn1	.	1	.	.	.	.
COc1cc(OC)c(OC)cc1/C=C/C(=O)c1ccc(NS(=O)(=O)c2ccc(C)cc2)cc1	21	46*	13	26	39*	16*
CC(=O)c1ccc(OCc2nnn(CC(=O)NS(=O)(=O)c3ccc(C)cc3)c2-c2ccccc2)cc1	3	62*	3	.	68*	20*
COc1ccc(C(=O)OCC(=O)Nc2ncc([N+](=O)[O-])s2)cc1OC	6	52*	-11	.	74*	41*
COC(=O)C1=CN(c2ccc3c(c2)OCO3)C(N)=C(C#N)C1c1cccc(F)c1 (configuration not stated)	.	4	-8	.	.	.
C[C@@H](NS(=O)(=O)c1c(F)cccc1F)c1ccccc1	.	0	.	.	.	.
C[C@@H]1CN([C@@H](C)CO)C(=O)CCCn2cc(nn2)CO[C@H]1CN(C)C(=O)Nc1ccccc1	.	-1	.	.	.	.
COc1cccc(-c2nnc(SCC(=O)Nc3ccc(OCc4ccccc4)cc3)n2Cc2ccco2)c1	.	10	.	.	.	.
C=CCOc1ccc(C=NNc2ccc(S(=O)(=O)Nc3ccccc3C(=O)O)cc2[N+](=O)[O-])cc1OC	18	37*	-3	.	95*	80*
CCOC(=O)CC(=O)CSc1nc2c(sc(=S)n2-c2ccc(OCC)cc2)c(=O)[nH]1	4	61*	13	7	53*	19*
CC(C)N1C(=O)S/C(=C\c2ccc(-c3ccc(Cl)c(C(=O)O)c3)o2)C1=O	0	51*	7	9	47*	16*
CC1CCN(c2ccc(C(=O)O)cc2NS(=O)(=O)c2ccc(Br)cc2)CC1	5	35*	-6	17	37*	11*
Cc1c(C(=O)N/N=C/c2ccccc2Cl)[nH][nH]c1=O	.	1	.	.	.	.
Clc1ccc([C@H]2OC[C@@]3(CNCc4ccccn4)CS[C@H](c4ccc(Cl)cc4)N23)cc1	.	2	.	.	.	.
Cc1ccc(NC(=S)N(Cc2cccc(Br)c2)CC2CCC(C(=O)O)CC2)cc1Cl (configuration not stated)	5	44*	3	21	60*	21*	dCAG dye DR=i
COc1ccc(/C=C2\C(=O)NC(=S)N2C(=O)c2ccc(F)cc2)cc1	17	38*	3	8	69*	31*
COC(=O)C1(F)C(=O)NC(=O)NC1OC (configuration not stated)	.	2	.	.	.	.
SMILES	NadD inh	rCAG binder	ABHD5-PLIN5 inh	HCV core dimer	rCAG bind conf	DNA CAG counter	others
CCn1c(C)nc2cc(C(=O)NNC(=S)Nc3ccc(Cl)cc3Cl)ccc21	4	58*	7	-8	49*	16*
O=C(N/N=C/c1ccncc1)C1CC1(c1ccccc1)c1ccccc1 (configuration not stated)	-17	2	-2	1	.	.
Cc1ccccc1-c1ccc2c(c1)[C@@H]1C[C@H]3[C@@H](CN1CC2)[C@H](C)ON3C	.	4	.	.	.	.
COc1cc(C2CC(c3ccccc3)=NN2c2ccccc2)ccc1OCC(=O)O (configuration not stated)	6	41*	-5	5	50*	15*
Cc1c(C(=O)N(C)C)sc(NC(=O)c2cc([N+](=O)[O-])cc([N+](=O)[O-])c2)c1C#N	1	56*	-10	1	37*	9.9*
COc1ccc(NC(=O)Nc2ccc3c(c2)C(=O)N([C@H](C)CO)C[C@H](C)[C@H](CN(C)Cc2ccc(C(=O)O)cc2)OCCCC[C@@H](C)O3)cc1	16	37*	-7	.	42*	10*
C=CCCC(=O)Nc1nc(C)c(-c2csc(Nc3ccc(Cl)cc3Cl)n2)s1	15	36*	-13	0	23	13*
CCCc1cc(=O)[nH]c(SCC(=O)Nc2ccc(C)c(S(=O)(=O)N3CCCCC3)c2)n1	-1	42*	-8	.	37*	10*
O=[N+]([O-])c1cc(/C=N\Nc2nc(-c3ccccc3)cs2)ccc1O	28	66*	-5	9	54*	23*
Cc1ncc(CO)c2c1Oc1nc(-c3ccccc3)nc(SCC(=O)N(C)c3ccccc3)c1C2	.	13	.	14	.	.
COc1ccc(NC(=O)CCCN2C(=O)/C(=C\c3ccco3)SC2=S)cc1	9	16	12	-6	.	.
COc1ccc(CCN(Cc2cccs2)S(=O)(=O)c2ccc(F)cc2)cc1OC	.	3	.	.	.	.
Cc1ccc(NC(=O)c2ccc(NCCN)c([N+](=O)[O-])c2)cc1Cl	6	38*	17	-7	22	-2
CCOC(=O)[C@@]12CN(C(=O)OC(C)(C)C)CC=C1N(Cc1ccc(OC)cc1)C(=O)[C@H]2CC(=O)N1CCC(c2ccccc2)CC1	.	2	.	.	.	.
COc1ccc(-n2c(SCC(=O)Nc3cc(C)c(NC(=O)c4ccccc4)cc3OC)nnc2-c2ccco2)cc1	.	12	.	.	.	.
C[C@H]1COc2c3ccc(I)cc3nn21	.	1	.	.	.	.
COC(=O)c1cc(=O)n(Cc2ccco2)c(=Nc2ccccc2)s1	.	3	.	.	.	.
O=C(COc1ccc2c(c1)oc(=O)c1ccccc12)NC(Cc1ccc(Cl)cc1)C(=O)O (configuration not stated)	7	56*	-2	4	56*	19*
Cc1ccc(-c2nc3ccc(Cl)cn3c2Cc2cccc(F)c2)cc1	4	38*	-4	.	3	3
O=C(COC(=O)C1=COCCO1)Nc1ccc([N+](=O)[O-])cc1C(F)(F)F	0	4	4	.	.	.
